A short description of series [1]: Buffer stability in AC assay buffer pH 4.5 by LC-MS. Format: physicochemical.
Series [2] has as its target T1, purified recombinant human AC (Homo sapiens, UniProt Q13510).
T1 sequence (Q13510 143-395 limits assumed): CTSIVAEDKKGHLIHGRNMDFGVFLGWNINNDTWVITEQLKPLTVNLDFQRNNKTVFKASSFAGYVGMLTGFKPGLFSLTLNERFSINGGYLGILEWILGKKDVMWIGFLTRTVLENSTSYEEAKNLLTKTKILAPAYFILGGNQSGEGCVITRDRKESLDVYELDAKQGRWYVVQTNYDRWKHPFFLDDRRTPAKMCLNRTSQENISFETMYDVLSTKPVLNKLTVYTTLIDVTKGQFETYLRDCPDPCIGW
T1 sequence (Q13510 22-142 limits assumed): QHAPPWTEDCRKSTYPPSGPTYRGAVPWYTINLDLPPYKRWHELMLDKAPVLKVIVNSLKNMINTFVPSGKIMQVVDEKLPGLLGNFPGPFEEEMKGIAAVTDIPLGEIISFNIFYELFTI
Nature of the series: LC-MS study of covalent adduct with AC. The settings on record: 1:10 protein:compound, 1 h, 37 °C, pH 4.5. Type of series: binding.

In series [3] the target is T2, human AC (Homo sapiens, UniProt Q13510).
T2 sequence (Q13510 22-395): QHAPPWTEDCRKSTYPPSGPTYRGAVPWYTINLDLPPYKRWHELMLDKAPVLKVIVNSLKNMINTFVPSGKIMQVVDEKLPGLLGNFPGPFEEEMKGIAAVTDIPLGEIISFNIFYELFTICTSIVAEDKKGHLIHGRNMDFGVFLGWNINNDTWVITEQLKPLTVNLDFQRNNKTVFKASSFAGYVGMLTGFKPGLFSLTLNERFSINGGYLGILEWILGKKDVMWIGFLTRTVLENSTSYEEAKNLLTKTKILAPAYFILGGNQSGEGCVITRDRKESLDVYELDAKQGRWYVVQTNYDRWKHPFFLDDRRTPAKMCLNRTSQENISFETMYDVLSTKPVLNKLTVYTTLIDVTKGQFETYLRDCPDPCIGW
Nature of the series: Kinetic analysis of the AC reaction. Type of series: biochemical. The following applies: mean of two independent experiments. An outline of the steps: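 Kinetic analysis of the fluorescence-based AC reaction run with vehicle (1% DMSO) or test compound at 20 or 50 nm, n=6 each. Vmax given in relative fluorescence units; KM derived for each condition. Values are the mean of two independent experiments.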

A short description of series [4]: Chemical stability in [D6]DMSO. Format: physicochemical.
Series [5] concerns the target T2, human AC. Nature of the series: Acid ceramidase. Type of series: biochemical. The settings on record: for IC50 [nM] ±S.E.M on human AC: means of at least three determinations.
Series [6] concerns rat AC. The settings on record: read-out: IC50 for rat AC; cited from earlier work.

Entries after “also recorded” stand apart in the source; their conditions may differ.

`O=C(NCCCCc1ccccc1)n1c(=O)oc2ccccc21` [9 a, 2-oxo-N-(4-phenylbutyl)-1,3-benzoxazole-3-carboxamide]: the half-life at 10 µM in series [1] was 2.1 ± 0.05 h. Further, the “covalent binding to AC (LC-MS, tryptic peptide CTSIVAEDK)” value in series [2] was “covalently binds to the catalytic cysteine, Cys-143”. Further, the Vmax is 7808 RFU in series [3] (9 a 20 nM) and 3889 RFU in series [3] (9 a 50 nM).
`O=c1oc2ccccc2n1C(=S)NCCCCc1ccccc1` [9 b]: the “chemical stability in [D6]DMSO” value in series [4] was “limited chemical stability”. The “IC50 [nM] ±S.E.M on human AC” value in series [5] is “not stable”.
Take `CN(CCCCc1ccccc1)C(=O)n1c(=O)oc2ccccc21` [9 c]: the “IC50 [nM] ±S.E.M on human AC” value in series [5] is on record as “no inhibitory activity; also recorded: no inhibition”.
The same measure, in the same setting: as for `O=C(OCCCCc1ccccc1)n1c(=O)oc2ccccc21` [9 d], the entry is “no inhibitory activity; also recorded: no inhibition”.
Same read-out and setting: for `O=C(CCCCCc1ccccc1)n1c(=O)oc2ccccc21` [9 e] the value was “Loss of activity; also recorded: no inhibition”.
Turning to `O=C(NCCCCc1ccccc1)n1c(=O)oc2cc(Br)ccc21` [16 a], in series [1], the half-life at 10 µM is 4.9 ± 0.5 h. For the same compound, the “potency relative to 9 a” value in series [5] (human AC) was “two-fold increase in potency”.
Consider `CCCCCCNC(=O)n1cc(F)c(=O)[nH]c1=O` [carmofur, 5-fluoro-N-hexyl-2,4-dioxo-pyrimidine-1-carboxamide], for which the half-maximal inhibitory concentration (IC50) in series [6] was 29 nM.
For `O=c1[nH]c2ccc(-c3ccc(F)cc3)cc2o1` [compound 19], in series [5] (at 10 μM), the “inhibition of AC in vitro” value was “did not inhibit”.

Usually half-life stands for how long it takes for the measured level to halve. High values mean slow loss, low ones fast loss. The IC50 is the concentration that inhibits the measured activity by half.

Values taken from article PMC4502975 (Angewandte Chemie (International Ed. in English), 2014).
